From ChEMBL document CHEMBL4145561, “Tiacumicin Congeners with Improved Antibacterial Activity from a Halogenase-Inactivated Mutant” (2018)
≈ marks a conversion by molar mass, not a printed value.

Columns and labels:
Assay type in all cases: functional
Bacillus thuringiensis = experiment: Antimicrobial activity against Bacillus thuringiensis SCSIO BT01 by broth microdilution method
Method in brief: (§1)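 Mueller Hinton broth microdilution; MIC read as the minimal inhibitory concentration. Run against a panel of indicator strains that included MRSA, S. aureus ATCC 29213, B. thuringiensis SCSIO BT01, M. luteus SCSIO ML 01 and E. faecalis ATCC 29212.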

Enterococcus faecalis = experiment: Antimicrobial activity against Enterococcus faecalis ATCC 29212 by broth microdilution method; method in brief: as §1
Staphylococcus aureus [1] = experiment: Antimicrobial activity against Staphylococcus aureus ATCC 29213 by broth microdilution method; method in brief: as §1
Staphylococcus aureus [2] = experiment: Antimicrobial activity against methicillin-resistant Staphylococcus aureus isolate shhs-A1 by broth microdilution method
Method in brief: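 Minimal inhibitory concentration determined by broth microdilution in Mueller Hinton broth against methicillin-resistant S. aureus shhs-A1, one strain of an indicator panel that also included S. aureus ATCC 29213, B. thuringiensis SCSIO BT01, M. luteus SCSIO ML 01 and E. faecalis ATCC 29212.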

Micrococcus luteus = experiment: Antimicrobial activity against Micrococcus luteus SCSIO ML01 by broth microdilution method; method in brief: as §1

Structure (SMILES)	MIC (Bacillus thuringiensis) [mg/L]	MIC (Enterococcus faecalis) [mg/L]	MIC (Staphylococcus aureus [1]) [mg/L]	MIC (Staphylococcus aureus [2]) [mg/L]	MIC (Micrococcus luteus) [mg/L]
CCc1cc(O)cc(O)c1C(=O)O[C@H]1[C@H](O)[C@H](O)[C@H](OC/C2=C\C=C\C[C@H](O)/C(C)=C/[C@H](CC)[C@@H](O[C@@H]3OC(C)(C)[C@@H](OC(=O)C(C)C)[C@H](O)[C@@H]3O)/C(C)=C/C(C)=C/C[C@@H](CC)OC2=O)O[C@@H]1C	16 (≈ 16.7 µM)	> 128	> 128	> 128	> 128
CC[C@H]1/C=C(\C)[C@@H](O)C/C=C/C=C(\CO[C@@H]2O[C@H](C)[C@@H](O)[C@H](O)[C@@H]2OC)C(=O)O[C@H]([C@@H](C)O)C/C=C(C)/C=C(\C)[C@@H]1O[C@@H]1OC(C)(C)[C@@H](OC(=O)C(C)C)[C@H](O)[C@@H]1O	> 128	> 128	> 128	> 128	> 128
CCc1cc(O)cc(O)c1C(=O)O[C@H]1[C@H](O)[C@H](OC)[C@H](OC/C2=C\C=C\C[C@H](O)/C(C)=C/[C@H](CC)[C@@H](O[C@@H]3OC(C)(C)[C@@H](OC(=O)C(C)C)[C@H](O)[C@@H]3O)/C(C)=C/C(C)=C/C[C@@H](C(C)=O)OC2=O)O[C@@H]1C	8 (≈ 8.1 µM)	> 128	> 128	> 128	> 128
CCc1cc(O)cc(O)c1C(=O)O[C@H]1[C@H](O)[C@H](OC)[C@H](OC/C2=C\C=C\C[C@H](O)/C(C)=C/[C@H](CC)[C@@H](O[C@@H]3OC(C)(C)[C@@H](OC(C)=O)[C@H](O)[C@@H]3O)/C(C)=C/C(C)=C/C[C@@H]([C@@H](C)O)OC2=O)O[C@@H]1C	8 (≈ 8.32 µM)	> 128	128 (≈ 133 µM)	> 128	64 (≈ 66.6 µM)
CCCc1cc(O)cc(O)c1C(=O)O[C@H]1[C@H](O)[C@H](OC)[C@H](OC/C2=C\C=C\C[C@H](O)/C(C)=C/[C@H](CC)[C@@H](O[C@@H]3OC(C)(C)[C@@H](OC(=O)C(C)C)[C@H](O)[C@@H]3O)/C(C)=C/C(C)=C/C[C@@H]([C@@H](C)O)OC2=O)O[C@@H]1C	0.5 (≈ 0.498 µM)	4 (≈ 3.99 µM)	2 (≈ 1.99 µM)	2 (≈ 1.99 µM)	1 (≈ 0.997 µM)
CCc1cc(O)cc(O)c1C(=O)O[C@H]1[C@H](O)[C@H](OC)[C@H](OC/C2=C\C=C\C[C@H](O)/C(C)=C/[C@H](CC)[C@@H](O[C@@H]3OC(C)(C)[C@@H](OC(=O)C(C)C)[C@H](O)[C@@H]3O)/C(C)=C/C(C)=C/C[C@@H]([C@@H](C)O)OC2=O)O[C@@H]1C	1 (≈ 1.01 µM)	16 (≈ 16.2 µM)	2 (≈ 2.02 µM)	2 (≈ 2.02 µM)	2 (≈ 2.02 µM)
CC[C@@H]1C/C=C(C)/C=C(\C)[C@H](O[C@@H]2OC(C)(C)[C@@H](O)[C@H](O)[C@@H]2O)[C@@H](CC)/C=C(\C)[C@@H](O)C/C=C/C=C(\CO[C@@H]2O[C@H](CO)[C@@H](O)[C@H](O)[C@@H]2O)C(=O)O1	> 128	> 128	> 128	> 128	> 128
CCc1cc(O)cc(O)c1C(=O)O[C@H]1[C@H](O)[C@H](OC)[C@H](OC/C2=C\C=C\C[C@H](O)/C(C)=C/[C@H](CC)[C@@H](O[C@@H]3OC(C)(C)[C@@H](OC(=O)C(C)C)[C@H](O)[C@@H]3O)/C(C)=C/C(C)=C/C[C@@H](CC)OC2=O)O[C@@H]1C	4 (≈ 4.11 µM)	> 128	> 128	> 128	> 128
CC[C@H]1/C=C(\C)[C@@H](O)C/C=C/C=C(\CO[C@@H]2O[C@H](C)[C@@H](OC(=O)c3c(C)cc(O)cc3O)[C@H](O)[C@@H]2OC)C(=O)O[C@H]([C@@H](C)O)C/C=C(C)/C=C(\C)[C@@H]1O[C@@H]1OC(C)(C)[C@@H](OC(=O)C(C)C)[C@H](O)[C@@H]1O	8 (≈ 8.2 µM)	64 (≈ 65.6 µM)	16 (≈ 16.4 µM)	16 (≈ 16.4 µM)	16 (≈ 16.4 µM)
CCC(=O)O[C@H]1[C@H](O)[C@H](O)[C@H](O[C@H]2/C(C)=C/C(C)=C/C[C@@H]([C@@H](C)O)OC(=O)/C(CO[C@@H]3O[C@H](C)[C@@H](OC(=O)c4c(O)cc(O)cc4CC)[C@H](O)[C@@H]3OC)=C/C=C/C[C@H](O)/C(C)=C/[C@@H]2CC)OC1(C)C	2 (≈ 2.05 µM)	32 (≈ 32.8 µM)	8 (≈ 8.2 µM)	8 (≈ 8.2 µM)	16 (≈ 16.4 µM)
CCc1cc(O)cc(O)c1C(=O)O[C@H]1[C@H](O)[C@H](OC)[C@H](OC/C2=C\C=C\C[C@H](O)/C(C)=C/[C@H](CC)[C@@H](O[C@@H]3OC(C)(C)[C@@H](O)[C@H](O)[C@@H]3O)/C(C)=C/C(C)=C/C[C@@H](CC)OC2=O)O[C@@H]1C	16 (≈ 17.7 µM)	> 128	> 128	> 128	8 (≈ 8.86 µM)
CCc1c(Cl)c(O)c(Cl)c(O)c1C(=O)O[C@H]1[C@H](O)[C@H](OC)[C@H](OC/C2=C\C=C\C[C@H](O)/C(C)=C/[C@H](CC)[C@@H](O[C@@H]3OC(C)(C)[C@@H](OC(=O)C(C)C)[C@H](O)[C@@H]3O)/C(C)=C/C(C)=C/C[C@@H]([C@@H](C)O)OC2=O)O[C@@H]1C [FIDAXOMICIN]	2 (≈ 1.89 µM)	16 (≈ 15.1 µM)	4 (≈ 3.78 µM)	1 (≈ 0.945 µM)	4 (≈ 3.78 µM)
